Results pooled from the literature.
Each line is one published result; the experiments were not run side by side.
FLT3 D835V: Receptor-type tyrosine-protein kinase FLT3 (FLT3, Homo sapiens, UniProt P36888, D835V)
FLT3 D835H: Receptor-type tyrosine-protein kinase FLT3 (FLT3, Homo sapiens, UniProt P36888, D835H)
FLT3 R834Q: Receptor-type tyrosine-protein kinase FLT3 (FLT3, Homo sapiens, UniProt P36888, R834Q)
FLT3 N841I: Receptor-type tyrosine-protein kinase FLT3 (FLT3, Homo sapiens, UniProt P36888, N841I)
FLT3 autoinhibited: Receptor-type tyrosine-protein kinase FLT3, autoinhibited (FLT3, Homo sapiens, UniProt P36888)
FLT3: Receptor-type tyrosine-protein kinase FLT3 (FLT3, Homo sapiens, UniProt P36888)

For `Cc1cnc(Nc2ccc(C(=O)N3CCC(N4CCCC4)CC3)cc2)nc1-c1cc2ccccc2s1`, the remaining binding was 0.6% (FLT3 D835V; binding, competition with immobilised ligand; 1 µM).
The remaining binding of `C[C@@H](c1ccc(-n2cnc3c(N)ncnc32)cc1)N1CCc2nn(C)c(Cc3ccccc3)c2C1=O` is reported as 94% (FLT3 D835H; binding, competition with immobilised ligand; 0.1 µM).
The remaining binding of `CNC(=O)[C@@H]1CC[C@@H](n2c(-c3ccc4cnccc4c3)nc3ccc(C(=O)NCc4cccc(C(N)=O)c4)cc32)C1` is reported as 100% (FLT3 R834Q; binding, competition with immobilised ligand; 1 µM).
For `CN1CCN(c2ccc(Nc3nccc(-c4cccc([N+](=O)[O-])c4)n3)cc2C(F)(F)F)CC1`, the remaining binding was 3.7% (FLT3 R834Q; binding; 10 µM).
For `CN([C@@H]1CCc2c(CC(=O)O)c3cc(S(C)(=O)=O)ccc3n2C1)S(=O)(=O)c1ccc(F)cc1`, the remaining binding was 100% (FLT3 N841I; cell-free assay, competition with immobilised ligand; 1 µM).
`C[C@H]1CCN(c2nccc(-c3cnn4ncccc34)n2)C1` gave a remaining binding of 53% (FLT3 D835V; binding; 1 µM).
The remaining binding of `CCCCN(CCCC)C(=O)CN1C[C@H](c2cc(OC)c3c(c2)OCO3)[C@@H](C(=O)O)[C@@H]1CC(C)(C)CCC` is reported as 76% (FLT3 autoinhibited; cell-free assay, competition with immobilised ligand; 1 µM).
`Cc1cnn2ncc(-c3ccnc(N(C)C)n3)c2c1` gave a remaining binding of 100% (FLT3 N841I; binding; 1 µM).
`O=C(NCCCN1CCOCC1)c1ccc(Nc2nccc(-c3cc4ccccc4s3)n2)cc1` gave a remaining binding of 9.2% (FLT3 N841I; binding, competition with immobilised ligand; 1 µM).
`C[C@H](c1ccc(F)cc1)N(Cc1cccc(C(=O)O)c1)C(=O)c1cnc2ccccc2c1` has a remaining binding of 100% (Receptor-type tyrosine-protein kinase FLT3 (FLT3, Homo sapiens, UniProt P36888, ITD); cell-free assay, competition with immobilised ligand; 1 µM).
`O=C(c1ccc(Nc2ncc(Cl)c(-c3cc4ccccc4s3)n2)cc1)N1CCC(N2CCCC2)CC1` has a remaining binding of 2.5% (FLT3; binding, competition with immobilised ligand; 1 µM).
With `C[C@H](c1ccnc(Nc2nc3ccc(-c4cc(N(C)C)ncn4)cc3[nH]2)c1)N1CCN(C(=O)CC(F)(F)F)CC1` the remaining binding was 67% (FLT3; cell-free assay, competition with immobilised ligand; 0.1 µM).
`N[C@@H]1CCN(c2nccc(-c3cnn4ncccc34)n2)C1` gave a remaining binding of 100% (FLT3 autoinhibited; binding; 1 µM).
With `CO[C@H]1CC[C@H](CNc2ccc(S(=O)(=O)NC(=O)c3ccc(N4CCN(CC5=C(c6ccc(Cl)cc6)CC(C)(C)CC5)CC4)cc3Oc3cnc4[nH]ccc4c3)cc2[N+](=O)[O-])CC1` the remaining binding was 100% (FLT3; cell-free assay, competition with immobilised ligand; 1 µM).
The remaining binding of `CC1CCCN1c1nccc(-c2cnn3ncccc23)n1` (stereo not shown) is reported as 90% (FLT3 D835H; binding; 1 µM).
The remaining binding of `Cn1nc(C(=O)NCc2ccc(C(=O)O)cc2)cc1-c1ccc2[nH]ccc2c1` is reported as 100% (FLT3 N841I; cell-free assay, competition with immobilised ligand; 0.1 µM).
With `CN(CCCC(F)(F)F)c1nccc(-c2cnn3ncccc23)n1` the remaining binding was 96% (FLT3 D835H; binding; 1 µM).
With `O=C(Nc1c[nH]nc1C(=O)NC1CCNCC1)c1cc(F)cc(F)c1` the remaining binding was 100% (FLT3 D835H; binding, competition with immobilised ligand; 1 µM).
`COc1ccnn2ncc(-c3ccnc(N(C)C)n3)c12` gave a remaining binding of 78% (FLT3 autoinhibited; binding; 1 µM).
The remaining binding of `CN(C)c1ncnc(-c2ccc3nc(Nc4cc(CN5CCN(C(=O)CC(F)(F)F)CC5)ccn4)[nH]c3c2)c1Cl` is reported as 38% (Receptor-type tyrosine-protein kinase FLT3 (FLT3, Homo sapiens, UniProt P36888, D835Y); cell-free assay, competition with immobilised ligand; 1 µM).
The remaining binding of `O=C(NCCCN1CCOCC1)c1ccc(Nc2ncc(Cl)c(-c3ccc(Cl)s3)n2)cc1` is reported as 3.1% (FLT3 D835H; binding, competition with immobilised ligand; 1 µM).
For `CN(c1nccc(-c2cnn3ncccc23)n1)C1CC1`, the remaining binding was 78% (FLT3 D835V; binding; 1 µM).
